# According to PubChem BioAssay:
# Calls of active or inactive are those of the source.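 How the source made its calls, unless noted: active means viability at or below 30% in both replicate assays; inconclusive means viability at or below 30% in just one of the two assays; inactive means the rest.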
# Tests used:
# [1] = biological target: Pantothenate synthetase (Mycobacterium tuberculosis (strain ATCC 25618 / H37Rv)) (UniProt P9WIL5); test: Coupled enzyme confirmation of inhibitors against recombinant Mtb PanC (AID 375; call rule not given here;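 further: 0% = full reaction with vehicle and 100% = no enzyme background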); details: coupled enzyme assay; at 10 µM, stronger effect = higher value
# Sequence of Pantothenate synthetase (Mycobacterium tuberculosis (strain ATCC 25618 / H37Rv)) (P9WIL5 whole entry, looked up): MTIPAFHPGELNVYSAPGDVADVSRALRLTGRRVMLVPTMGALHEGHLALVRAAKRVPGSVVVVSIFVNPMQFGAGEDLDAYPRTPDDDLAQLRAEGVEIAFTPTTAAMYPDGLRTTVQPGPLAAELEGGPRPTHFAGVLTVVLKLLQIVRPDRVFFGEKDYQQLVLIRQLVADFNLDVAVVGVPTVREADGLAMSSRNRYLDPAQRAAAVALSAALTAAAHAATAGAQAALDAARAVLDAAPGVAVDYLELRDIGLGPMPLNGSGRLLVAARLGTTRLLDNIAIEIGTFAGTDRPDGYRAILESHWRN
# [2] = Her2 expression decrease, cell viability multiplex – SKBR3 breast tumor cells, AlphaScreen, ATP viability, primary screen (AID 461;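 active means Her2 level under about 52% in both replicate screens, with viability over 70% of control, limit read from the data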;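 on Her2 level: lower value means less Her2 protein in the cells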;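 on viability: percent of carrier control wells set as 100% viability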); details: SKBR3 Her2 protein level, 18-24 h, measured here: SKBR3 viability, ATP luminescence, at 10 µM
# [3] = biological target: Receptor tyrosine-protein kinase erbB-2 (Homo sapiens) (UniProt P04626); test: as above; details: 18-24 h, at 10 µM, stronger effect = lower value
# Sequence of Receptor tyrosine-protein kinase erbB-2 (Homo sapiens) (P04626 whole entry, looked up): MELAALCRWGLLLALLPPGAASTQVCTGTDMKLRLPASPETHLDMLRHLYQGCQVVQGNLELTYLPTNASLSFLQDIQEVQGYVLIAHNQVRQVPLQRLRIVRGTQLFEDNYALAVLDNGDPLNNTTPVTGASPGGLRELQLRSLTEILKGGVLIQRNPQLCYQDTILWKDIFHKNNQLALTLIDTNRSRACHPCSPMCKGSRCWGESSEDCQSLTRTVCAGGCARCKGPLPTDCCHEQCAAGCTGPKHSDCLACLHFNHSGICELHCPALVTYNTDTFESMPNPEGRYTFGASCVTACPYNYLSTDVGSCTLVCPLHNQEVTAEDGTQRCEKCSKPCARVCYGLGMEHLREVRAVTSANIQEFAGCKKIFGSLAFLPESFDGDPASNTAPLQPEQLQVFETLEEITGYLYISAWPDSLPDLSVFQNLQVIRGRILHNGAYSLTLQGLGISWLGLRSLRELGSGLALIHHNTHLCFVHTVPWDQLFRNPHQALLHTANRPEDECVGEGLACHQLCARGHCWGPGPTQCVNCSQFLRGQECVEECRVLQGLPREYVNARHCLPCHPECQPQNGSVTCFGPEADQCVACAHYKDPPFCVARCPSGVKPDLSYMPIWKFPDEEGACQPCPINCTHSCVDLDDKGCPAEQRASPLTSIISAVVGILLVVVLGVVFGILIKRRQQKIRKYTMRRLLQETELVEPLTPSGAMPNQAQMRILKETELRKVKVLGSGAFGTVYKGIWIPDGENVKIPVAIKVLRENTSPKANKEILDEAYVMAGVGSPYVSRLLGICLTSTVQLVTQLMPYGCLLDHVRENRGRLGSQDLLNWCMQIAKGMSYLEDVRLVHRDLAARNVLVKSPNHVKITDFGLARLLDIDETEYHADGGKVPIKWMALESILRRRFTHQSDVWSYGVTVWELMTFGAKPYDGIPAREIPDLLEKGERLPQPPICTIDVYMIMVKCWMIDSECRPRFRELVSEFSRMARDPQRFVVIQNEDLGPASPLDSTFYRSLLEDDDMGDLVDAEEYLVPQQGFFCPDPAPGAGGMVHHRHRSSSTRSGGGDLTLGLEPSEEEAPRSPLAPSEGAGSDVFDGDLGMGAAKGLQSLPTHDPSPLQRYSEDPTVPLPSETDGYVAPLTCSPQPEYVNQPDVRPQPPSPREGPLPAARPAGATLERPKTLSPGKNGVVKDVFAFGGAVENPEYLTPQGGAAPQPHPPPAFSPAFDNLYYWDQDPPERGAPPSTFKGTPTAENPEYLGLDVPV
# [4] = reduced viability of SK-BR-3 breast cancer cells – cell-based, 24 h, human, pilot screen (AID 572;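 active means viability at or below 10% of carrier control in both of two separate runs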;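 further: compound exposure lasted between 18 and 24 h rather than exactly 24 h; 100% = carrier-treated control wells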); details: SK-BR-3 viability, CellTiter-Glo luminescence, at 10 µM, stronger effect = lower value
# [5] = HUVEC growth inhibition – cell-based, human, primary screen (AID 575); details: HUVEC proliferation, CellTiter-Glo luminescence, 72 h; at 10 µM; stronger effect = lower value;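 further: 100% = median of untreated cell wells with 0.1% DMSO on each plate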
# How it was run: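 Timing: 72 h treatment at 37 °C; material: HUVEC primary cells; technique: CellTiter-Glo luminescence measuring cellular ATP; controls: vehicle and MePR control wells; measure: percent of median DMSO-control luminescence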
# [6] = H69AR cell proliferation blockers – human, duplicate replicates, primary screen (AID 580;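 active means viability at or under a set limit in both replicates, limit being median viability minus 3 SD, cut at about 48% in these data, passing the limit was not always enough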;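 further: 100% = mean luminescence of untreated wells and 0% = no signal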); details: H69AR lung tumor cells viability, ATP luminescence, 72 h; at 10 µM; stronger effect = lower value
# [7] = MRP1 drug-resistance reversers in H69AR cells – cell-based, doxorubicin co-treatment, pilot screen (AID 601;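 active means viability loss from added drug above about 55%, and viability with drug at most 40%, in both replicates, limit read from the data, passing the limit was not always enough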); details: CellTiter-Glo, 72 h, at 10 µM; for differential viability (reversal): stronger effect = higher value
# [8] = yeast transport mutant growth inhibition pilot in 384-well plates, post-Golgi transport modulator project (AID 636; in the data active means inhibition above about 31%); details: absorbance 615 nm, about 18 h, stronger effect = higher value
# [9] = growth suppression of yeast trafficking mutant, preliminary HTS, modulators of trafficking downstream of Golgi apparatus project, 1536-format plate, OD 615 nm (AID 637; in the data active means inhibition above about 30%); details: yeast transport mutant growth, absorbance 615 nm, 18 h; stronger effect = higher value
# [10] = H69AR cells + 2 uM doxorubicin, measured here: viability with 2 uM doxorubicin, stronger effect = lower value
# [11] = H69AR cells, compound alone cytotoxicity
SMILES,inhibition [1],viability [2] [%],Her2 level [3],viability [4],viability [5],viability [6],differential viability (reversal) ([7]; H69AR cells + 2 uM doxorubicin),"viability [7, 10] [%]","viability [7, 11] [%]",inhibition [8],inhibition [9]
COc1ccc(CC2C(=O)NC(=O)NC2=O)c(OC)c1,2% (inactive),96.5,113% (inactive),96.5% (inactive),114% (inactive),106% (inactive),4.86% (inactive),101,106,2.8% (inactive),-1.75% (inactive)
C(#CCN1CCOCC1)COCC#Cc1ccccc1,0% (inactive),92.5,85.5% (inactive),92.5% (inactive),91.4% (inactive),101% (inactive),15.2% (inactive),85.3,101,-5.41% (inactive),1.11% (inactive)
C=CCn1c(O)c(C(C)=NCc2cccnc2)c(=O)[nH]c1=O,0% (inactive),104,113% (inactive),104% (inactive),88.1% (inactive),92.2% (inactive),4.8% (inactive),87.4,92.2,-6.49% (inactive),-1.33% (inactive)
Nc1ccccc1C(=O)OC1CSC1,0% (inactive),132,110% (inactive),132% (inactive),105% (inactive),89.2% (inactive),0.43% (inactive),88.7,89.2,-2.53% (inactive),1.45% (inactive)
NCCc1ccc(O)cc1,0% (inactive),112,112% (inactive),112% (inactive),103% (inactive),96.2% (inactive),4.17% (inactive),92.1,96.2,-5% (inactive),-21.1% (inactive)
O=C(C1CCCN(S(=O)(=O)c2cccc3nsnc23)C1)N1CCC2(CC1)OCCO2 (stereo unspecified),0% (inactive),97,100% (inactive),97% (inactive),100% (inactive),81.6% (inactive),-16.9% (inactive),98.5,81.6,-5% (inactive),1.33% (inactive)
CN1CCC(OC(=O)C2c3ccccc3Oc3ccccc32)CC1,2% (inactive),96.5,96% (inactive),96.5% (inactive),64.3% (inactive),86.4% (inactive),0.945% (inactive),85.5,86.4,-0.39% (inactive),-5.16% (inactive)
OCC12COC3c4ccccc4C(OC1)N32 (stereo unspecified),0% (inactive),110,118% (inactive),110% (inactive),94% (inactive),97.3% (inactive),4.61% (inactive),92.7,97.3,-5.47% (inactive),-5.81% (inactive)
Cc1ccc(CS(=O)(=O)CCC(=O)N2CCC3(CC2)OCCO3)cc1,7% (inactive),106,118% (inactive),106% (inactive),121% (inactive),97.7% (inactive),9.99% (inactive),87.7,97.7,-4.87% (inactive),-0.82% (inactive)
Cc1cc(C)c(C(=O)CN2CCOCC2)c(C)c1,2% (inactive),105,98.5% (inactive),105% (inactive),83.7% (inactive),74% (inactive),-6.78% (inactive),80.7,74,-5.19% (inactive),-0.33% (inactive)
O=C(NCc1ccccn1)c1ccccc1Cl,0% (inactive),91.5,76.5% (inactive),91.5% (inactive),91.2% (inactive),98% (inactive),16.5% (inactive),81.5,98,-7.95% (inactive),0.63% (inactive)
COc1ccccc1OCCCn1cc(C(=O)c2ccco2)c2ccccc21,0% (inactive),106,96% (inactive),106% (inactive),74.9% (inactive),77.5% (inactive),-5.27% (inactive),82.7,77.5,-4.73% (inactive),-5.33% (inactive)
COC(=O)c1cncn1C(C)c1ccccc1 (stereo unspecified),0% (inactive),88.5,80.5% (inactive),88.5% (inactive),108% (inactive),95% (inactive),6.07% (inactive),88.9,95,-4.46% (inactive),-5.25% (inactive)
c1ccc2c(c1)OCC(C1=NCCN1)O2 (stereo unspecified),0% (inactive),104,108% (inactive),104% (inactive),108% (inactive),81.4% (inactive),9.15% (inactive),72.2,81.4,,
CN1CCN(C(=O)OC2c3nccnc3C(=O)N2c2ccc(Cl)cn2)CC1 (stereo unspecified),8% (inactive),91.5,108% (inactive),91.5% (inactive),106% (inactive),94.1% (inactive),-3.97% (inactive),98.1,94.1,,
